Structures are written as SMILES. ≈ marks a conversion by molar mass, not a printed value.

Our source for the MIC values is ChEMBL document CHEMBL1687800, “Emergence of metallo-β-lactamase NDM-1-producing multidrug-resistant Escherichia coli in Australia” (2010).

Holding throughout (assay type): functional
Assay [1] concerns Escherichia coli. Briefly: Antibacterial activity against Escherichia coli TOP10. An outline of the steps: (§1)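 MICs of β-lactams read by Etest on Mueller-Hinton agar plates incubated at 37°C, with susceptibility categories assigned according to CLSI guidelines. Strains tested were a clinical urine isolate (E. coli 271), E. coli TOP10 carrying recombinant plasmid p271A expressing NDM-1, and the TOP10 reference strain.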

Assay [2] concerns Escherichia coli. The assay is described as follows: Antibacterial activity against Escherichia coli TOP10 expressing metallo-beta-lactamase NDM-1. Summed up: as §1
For assay [3], the system named is Escherichia coli. Briefly: Antibacterial activity against Escherichia coli isolate 271. An outline of the steps: as §1

Turning to `CC1(C)S[C@@H]2[C@H](NC(=O)[C@H](N)c3ccc(O)cc3)C(=O)N2[C@H]1C(=O)O` [AMOXICILLIN], the results for the MIC in the assay with Escherichia coli [1], against Escherichia coli [2] and against Escherichia coli [3] were 4 µg/mL (≈ 10.9 µM), greater than 512 µg/mL and greater than 512 µg/mL, respectively.

Turning to `C[C@H]1[C@H](NC(=O)/C(=N\OC(C)(C)C(=O)O)c2csc(N)n2)C(=O)N1S(=O)(=O)O` [AZTREONAM], the figures for the MIC with Escherichia coli [2] and against Escherichia coli [3] were 0.25 µg/mL (≈ 0.574 µM) and 64 µg/mL (≈ 147 µM), respectively.

Turning to `CO/N=C(\C(=O)N[C@@H]1C(=O)N2C(C(=O)[O-])=C(C[N+]3(C)CCCC3)CS[C@H]12)c1csc(N)n1` [CEFEPIME], the figures for the minimal inhibitory concentration (MIC) against Escherichia coli [2] and against Escherichia coli [3] were 16 µg/mL (≈ 33.3 µM) and 64 µg/mL (≈ 133 µM), respectively.

With `CO/N=C(\C(=O)N[C@@H]1C(=O)N2C(C(=O)O)=C(COC(C)=O)CS[C@H]12)c1csc(N)n1` [CEFOTAXIME], the MIC (usually the lowest concentration that inhibits growth of the organism) with Escherichia coli [1] came to 0.12 µg/mL (≈ 0.263 µM); in the assay with Escherichia coli [2], 256 µg/mL (≈ 562 µM); against Escherichia coli [3], 512 µg/mL (≈ 1120 µM).

Regarding `CO[C@@]1(NC(=O)Cc2cccs2)C(=O)N2C(C(=O)O)=C(COC(N)=O)CS[C@@H]21` [CEFOXITIN], the MIC in the assay with Escherichia coli [1] came out at 4 µg/mL (≈ 9.36 µM); against Escherichia coli [2], 256 µg/mL (≈ 599 µM); against Escherichia coli [3] it was 512 µg/mL (≈ 1200 µM).

For `CC(C)(O/N=C(\C(=O)N[C@@H]1C(=O)N2C(C(=O)[O-])=C(C[n+]3ccccc3)CS[C@H]12)c1csc(N)n1)C(=O)O` [CEFTAZIDIME], the minimal inhibitory concentration (MIC) was 0.06 µg/mL (≈ 0.11 µM) against Escherichia coli [1], 128 µg/mL (≈ 234 µM) against Escherichia coli [2] and 256 µg/mL (≈ 468 µM) in the assay with Escherichia coli [3].

For `C[C@@H](O)[C@H]1C(=O)N2C(C(=O)O)=C(S[C@@H]3CN[C@H](C(=O)Nc4cccc(C(=O)O)c4)C3)[C@H](C)[C@H]12` [ERTAPENEM], the minimal inhibitory concentration (MIC) against Escherichia coli [1] stood at 0.06 µg/mL (≈ 0.126 µM); with Escherichia coli [2], 3 µg/mL (≈ 6.31 µM); against Escherichia coli [3], 32 µg/mL (≈ 67.3 µM).

With `C[C@@H](O)[C@H]1C(=O)N2C(C(=O)O)=C(SCCNC=N)C[C@H]12` [IMIPENEM ANHYDROUS], the MIC in the assay with Escherichia coli [2] was 4 µg/mL (≈ 13.4 µM); with Escherichia coli [3] it was 6 µg/mL (≈ 20 µM).

Consider `C[C@@H](O)[C@H]1C(=O)N2C(C(=O)O)=C(S[C@@H]3CN[C@H](C(=O)N(C)C)C3)[C@H](C)[C@H]12` [MEROPENEM], for which the results for the MIC in the assay with Escherichia coli [1], with Escherichia coli [2] and in the assay on Escherichia coli [3] were 0.06 µg/mL (≈ 0.156 µM), 3 µg/mL (≈ 7.82 µM) and 16 µg/mL (≈ 41.7 µM), respectively.

As for `CCN1CCN(C(=O)N[C@@H](C(=O)N[C@@H]2C(=O)N3[C@@H]2SC(C)(C)[C@@H]3C(=O)O)c2ccccc2)C(=O)C1=O` [PIPERACILLIN], the minimum inhibitory concentration (MIC) in the assay on Escherichia coli [1] is 1 µg/mL (≈ 1.93 µM); in the assay on Escherichia coli [2] it was 512 µg/mL (≈ 989 µM); in the assay with Escherichia coli [3], greater than 512 µg/mL.

Regarding `CC1(C)S[C@@H]2[C@H](NC(=O)[C@H](C(=O)O)c3ccsc3)C(=O)N2[C@H]1C(=O)O` [TICARCILLIN], the minimum inhibitory concentration (MIC) in the assay on Escherichia coli [1] is 4 µg/mL (≈ 10.4 µM); in the assay on Escherichia coli [2] it was greater than 512 µg/mL; against Escherichia coli [3], greater than 512 µg/mL.
